Reference: publication PMC10925177 (bioRxiv, 2024)

What was measured:
GLP [1] = biological target: T1, GLP (Homo sapiens, UniProt Q9H9B1); experiment: Western blot of GLP protein levels in cancer cells; assay type: cell-based
T1 sequence (Q9H9B1 1-1298): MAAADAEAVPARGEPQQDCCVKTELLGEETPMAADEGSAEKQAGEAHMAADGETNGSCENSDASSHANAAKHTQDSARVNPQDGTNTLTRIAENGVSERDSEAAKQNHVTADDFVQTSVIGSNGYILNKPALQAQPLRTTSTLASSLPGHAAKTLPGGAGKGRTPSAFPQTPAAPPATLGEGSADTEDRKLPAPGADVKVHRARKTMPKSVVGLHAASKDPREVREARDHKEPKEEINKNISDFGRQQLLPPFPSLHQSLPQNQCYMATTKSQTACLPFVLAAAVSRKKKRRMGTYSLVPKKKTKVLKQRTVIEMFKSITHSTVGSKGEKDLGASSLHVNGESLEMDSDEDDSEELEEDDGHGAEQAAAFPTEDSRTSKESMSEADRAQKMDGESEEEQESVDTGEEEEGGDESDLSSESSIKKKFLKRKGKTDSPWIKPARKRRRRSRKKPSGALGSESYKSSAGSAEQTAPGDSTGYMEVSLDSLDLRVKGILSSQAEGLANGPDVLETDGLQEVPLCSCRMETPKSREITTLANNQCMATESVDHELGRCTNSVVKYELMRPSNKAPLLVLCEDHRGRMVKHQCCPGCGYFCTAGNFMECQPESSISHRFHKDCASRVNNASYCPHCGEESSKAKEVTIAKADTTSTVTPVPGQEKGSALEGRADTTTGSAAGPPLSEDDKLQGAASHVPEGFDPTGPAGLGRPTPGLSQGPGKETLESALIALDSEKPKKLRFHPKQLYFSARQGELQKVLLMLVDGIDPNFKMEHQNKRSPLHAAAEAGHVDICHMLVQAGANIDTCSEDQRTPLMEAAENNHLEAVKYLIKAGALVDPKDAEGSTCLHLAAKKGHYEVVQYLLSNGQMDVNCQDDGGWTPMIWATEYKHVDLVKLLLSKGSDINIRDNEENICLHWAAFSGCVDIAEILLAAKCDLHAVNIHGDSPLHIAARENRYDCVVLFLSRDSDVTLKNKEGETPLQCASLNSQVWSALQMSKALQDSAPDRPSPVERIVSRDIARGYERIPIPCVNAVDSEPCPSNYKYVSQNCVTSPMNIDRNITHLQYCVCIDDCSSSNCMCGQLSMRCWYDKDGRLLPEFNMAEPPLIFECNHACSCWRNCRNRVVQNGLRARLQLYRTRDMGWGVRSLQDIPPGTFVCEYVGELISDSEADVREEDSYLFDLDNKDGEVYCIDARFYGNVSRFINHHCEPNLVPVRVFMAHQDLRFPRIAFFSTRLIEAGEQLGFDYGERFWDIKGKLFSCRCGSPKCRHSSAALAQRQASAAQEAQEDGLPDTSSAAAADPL
Method in brief: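 Cells (22Rv1, K562, H1299) were treated for 24 h at the indicated concentrations; 22Rv1 time courses were run at 3 μM. Cells were lysed in RIPA with protease inhibitors, and 10–30 μg of protein was resolved by SDS-PAGE and transferred to PVDF. Blots were probed overnight at 4 °C, with vinculin/β-actin as loading controls. Band intensity was normalised to DMSO, with n = 2 independent experiments (mean ± SD).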

GLP [2] = biological target: T1, GLP; experiment: GLP radioactive methyltransferase assay; assay type: biochemical; conditions: indicated concentrations, duplicate (Figure 4C)
Method in brief: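 Enzyme activity was measured with a radioisotope-based MT HotSpot methyltransferase assay run by a contract laboratory. Test compounds were run at the indicated concentrations, in duplicate. Data are mean ± SD of the two duplicate experiments.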

[3] = tested on: panel of 21 protein methyltransferases; experiment: Selectivity panel, radioactive methyltransferase assays; assay type: biochemical; conditions: 10 μM compound, duplicate
Method in brief: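 The selectivity screen covered 21 protein methyltransferases in radioisotope-based MT HotSpot methyltransferase assays run by a contract laboratory. Test compound was at 10 μM. Each assay was run in duplicate and reported as mean ± SD of the two replicates.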

Question: How did the “GLP degradation, in words” value (GLP [1]; 22Rv1 cells, 1 μM, 24 h, WB (Figure 3A)) turn out when `COc1cc2c(NC3CCN(CCCC(=O)NCCCCCCCCCCCC(=O)N[C@H](C(=O)N4C[C@H](O)C[C@H]4C(=O)NCc4ccc(-c5scnc5C)cc4)C(C)(C)C)CC3)nc(N3CCC(F)(F)CC3)nc2cc1OCCCN1CCCC1` [Compound 10, (2S,4R)-1-((S)-2-(12-(4-(4-((2-(4,4-difluoropiperidin-1-yl)-6-methoxy-7-(3-(pyrrolidin-1-yl)propoxy)quinazolin-4-yl)amino)piperidin-1-yl)butanamido)dodecanamido)-3,3-dimethylbutanoyl)-4-hydroxy-N-(4-(4-methylthiazol-5-yl)benzyl)pyrrolidine-2-carboxamide] was run?
Answer: The value was “potently induced degradation”.

Question: And the “duration of GLP degradation effect” value (GLP [1]; 22Rv1 cells, 3 μM)?
Answer: Its value is “up to 48 h”.

Question: What about the “time at which GLP degradation was first observed” value (GLP [1]; 22Rv1 cells, 3 μM) of the same molecule?
Answer: Its value is 4 h.

Question: What about the “time to complete GLP degradation” value (GLP [1]; 22Rv1 cells, 3 μM) of the same molecule?
Answer: Its value is “around 24 h”.

Question: And the “GLP degradation, in words” value (GLP [1]; H1299 cells, 3 μM, 24 h, WB)?
Answer: Its value is “degraded”.

Question: What about the “GLP degradation, in words” value (GLP [1]; K562 cells, 3 μM, 24 h, WB) of the same molecule?
Answer: Its value is “induced G9a and GLP degradation”.

Question: And the DC50 (GLP [1]; read-out: half-maximal degradation concentration (DC50) for GLP, 22Rv1 cells, 24 h, WB)?
Answer: Its DC50 is 260 ± 53 nM.

Question: What about the “inhibition of GLP enzymatic activity” value (GLP [2]) of the same molecule?
Answer: The value was “similarly inhibited”.

Question: What about the “inhibition of panel methyltransferases” value [3] of the same molecule?
Answer: The value was at most 50%.
